Like-named read-outs stand apart in the source and are kept apart here. Bridge positions count the residues as written; N and C are the ends. Ends that are not written are not given here.

The test system of one data set is ischemic left ventricle. The data set can be described thus: Western analysis of post-ischemic cardiac tissue with anti-mCherry antibody. The data set is classed as in vivo, mouse. The following applies: versus negative controls. Put shortly: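 Mice had 15 min ischemia then 5 min reperfusion. Recombinant Sumo-mCherry–test peptide (Ni-NTA plus size-exclusion purified; 10 mg/mL PBS stock) was given 1 mg i.v. Controls were unconjugated Sumo-mCherry, linear or scrambled peptide fusions, and PBS. After 5 min circulation, ischemic LV, non-ischemic LV and RV were snap frozen, RIPA-homogenized, sonicated and centrifuged, then blotted with rabbit anti-RFP. Three blinded sets, 5 mice each.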

For data set [1], the system named is heart function in rats after ischemia/reperfusion injury.
In another data set the target is T1, alpha-B crystalline (Homo sapiens, UniProt P02511).
T1 sequence (P02511 1-175): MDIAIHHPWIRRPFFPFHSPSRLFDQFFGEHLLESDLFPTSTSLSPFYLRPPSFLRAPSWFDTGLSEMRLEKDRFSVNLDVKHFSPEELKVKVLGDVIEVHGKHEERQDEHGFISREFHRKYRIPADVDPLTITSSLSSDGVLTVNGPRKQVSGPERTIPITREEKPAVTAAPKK
The data set can be described thus: Surface Plasmon Resonance assay. The data set is classed as binding. Particulars: biotinylated peptide on streptavidin coated chips, Biacore 2000.

The test system of data set [2] is heart function in rats after ischemia/reperfusion injury. The following applies: rat, in vivo.
Where [3] appears, read: echocardiography, 24 hours after administration, n=4, mean ± SEM.
The mark [4] stands for this setting: hemodynamic measurement, 24 hours after administration, n=4, mean ± SEM.

Take Sumo-mCherry-CSTSMLKAC: the “homing of the protein to post-ischemic cardiac tissue” value in the data set on ischemic left ventricle is “clear homing”.

In data set [1] (24 hours after administration, n=4, mean ± SEM), CSTSMLKAC (disulfide 1-9 (inferred)) gave a Body weight of 260.25 ± 13.14 g. Moreover, in data set [1] (24 hours after systemic administration, versus scrambled peptide and PBS, n=4 each), the “impairment in LV contractile function” value is “did not induce any significant impairment”. In addition, in data set [1] (setting [3]), the “% Fractional shortening” value turned out to be 54.05±6.72%, the Anterior wall thickness was found to be 2.00±0.04 mm, the End-diastolic dimension is 5.33±0.36 mm and the End-systolic dimension is reported as 2.49±0.51 mm. This substance also yielded a Posterior wall thickness in data set [1] (setting [3]) of 1.73±0.10 mm. In data set [1] (setting [4]), this substance displayed a Cardiac index of 19.87±2.54 ml/min per 100 g, a Cardiac output of 51430 ± 6708 µL/min, an Ejection fraction of 28.44±2.09% and an End-diastolic pressure of 3.96±0.67 mmHg. In data set [1] (setting [4]), this substance showed an End-diastolic volume of 393.56 ± 25.62 µL, an End-systolic pressure of 119±3.16 mmHg, an End-systolic volume of 280.76 ± 15.91 µL and a Stroke volume of 112.82 ± 13.61 µL. In addition, the “interaction with alpha-B crystalline” value at alpha-B crystalline is “a significant interaction between CSTSMLKAC and alpha-B crystalline was not demonstrated”.

For “CSKTALSMC (disulfide 1-9 (inferred)) [scrambled peptide]”, in data set [2], the “% Fractional shortening” value is 43.20±3.22%, the Anterior wall thickness amounted to 2.08±0.08 mm, the Cardiac index was found to be 20.96±4.48 ml/min per 100 g and the Cardiac output was 44530 ± 7633 µL/min. In data set [2], this substance displayed an Ejection fraction of 27.89±3.01%, an End-diastolic dimension of 5.16±0.23 mm, an End-diastolic pressure of 3.08±0.22 mmHg and an End-diastolic volume of 362.72 ± 14.82 µL. Moreover, in data set [2], the End-systolic dimension was 2.93±0.18 mm, the End-systolic pressure stood at 120.1±3.48 mmHg, the End-systolic volume came out at 260.91 ± 10.99 µL and the Heart rate was found to be 430.75±20.59 beats/min. Also, in data set [2], the LVM/BW was determined as 2.94±0.32, the Left ventricle mass amounted to 646 ± 55.48 g, the Posterior wall thickness turned out to be 1.83±0.06 mm and the Stroke volume is 101.81 ± 13.74 µL.

The values are drawn from publication PMC3075368 (Journal of molecular and cellular cardiology, 2011).
